Reference: ChEMBL document CHEMBL3046951, “Volatile constituents from the leaves of Callicarpa japonica Thunb. and their antibacterial activities” (2004)

Experiments:
Format in all cases: functional
Vibrio parahaemolyticus [1] = assay: Antimicrobial activity against Vibrio parahaemolyticus ATCC 33844 assessed as growth inhibition rate at 0.017 mg/l after 72 hr by spectrophotometry; settings: ATCC 33844, 72 h, read-out: GI
Salmonella typhimurium [2] = assay: Antimicrobial activity against Salmonella enterica subsp. enterica serovar Typhimurium ATCC 14028 assessed as growth inhibition rate at 0.34 mg/l after 72 hr by spectrophotometry; settings: ATCC 14028, 72 h, read-out: GI
How it was run: (§1)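 Salmonella Typhimurium ATCC 14028 grown in nutrient broth at 30 °C, precultured 24 h, then subcultured 1:100 for 18 h before testing. Single volatile compounds (>95% pure) were added. OD was read every 24 h over 72 h in a Bioscreen C, with 10% Tween 80 as the comparison control.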

Listeria monocytogenes [3] = assay: Antimicrobial activity against Listeria monocytogenes ATCC 19111 assessed as growth inhibition rate at 0.34 mg/l after 72 hr by spectrophotometry; settings: ATCC 19111, 72 h, read-out: GI
How it was run: (§2)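 L. monocytogenes was grown at 30 °C in tryptic soy broth, subcultured for 18 h, and exposed to pure volatile compounds (>95% purity). Growth was followed by Bioscreen C optical density every 24 h for 72 h against a 10% Tween 80 control.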

Bacillus cereus [4] = assay: Antimicrobial activity against Bacillus cereus ATCC 11778 assessed as growth inhibition rate at 0.017 mg/l after 72 hr by spectrophotometry; settings: ATCC 11778, 72 h, read-out: GI
How it was run: (§3)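 Pure volatile compounds (purity >95%; one at 90%) were tested against B. cereus ATCC 11778. The strain was grown at 30 °C in nutrient broth for 24 h, then subcultured for 18 h. Optical density was read in a Bioscreen C every 24 h for 72 h, with 10% Tween 80 as the control.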

Staphylococcus aureus [5] = assay: Antimicrobial activity against Staphylococcus aureus ATCC 25923 assessed as growth inhibition rate at 0.34 mg/l after 72 hr by spectrophotometry; settings: ATCC 25923, 72 h, read-out: GI
Vibrio parahaemolyticus [6] = assay: Antimicrobial activity against Vibrio parahaemolyticus ATCC 33844 assessed as growth inhibition rate at 0.068 mg/l after 72 hr by spectrophotometry; settings: ATCC 33844, 72 h, read-out: GI
Vibrio parahaemolyticus [7] = assay: Antimicrobial activity against Vibrio parahaemolyticus ATCC 33844 assessed as growth inhibition rate at 0.68 mg/l after 72 hr by spectrophotometry; settings: ATCC 33844, 72 h, read-out: GI
How it was run: (§4)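 Vibrio parahaemolyticus ATCC 33844 grown at 37 °C in tryptic soy broth with 3% (w/v) NaCl, using an 18 h subculture of a 24 h culture. Pure compounds (>95% purity) were tested. Bioscreen C optical density was read every 24 h for 72 h against a 10% Tween 80 control.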

Vibrio parahaemolyticus [8] = assay: Antimicrobial activity against Vibrio parahaemolyticus ATCC 33844 assessed as growth inhibition rate at 6.8 mg/l after 72 hr by spectrophotometry; settings: ATCC 33844, 72 h, read-out: GI; how it was run: as §4
Listeria monocytogenes [9] = assay: Antimicrobial activity against Listeria monocytogenes ATCC 19111 assessed as growth inhibition rate at 6.8 mg/l after 72 hr by spectrophotometry; settings: ATCC 19111, 72 h, read-out: GI; how it was run: as §2
Escherichia coli [10] = assay: Antimicrobial activity against Escherichia coli O157:H7 ATCC 43894 assessed as growth inhibition rate at 0.017 mg/l after 72 hr by spectrophotometry; settings: O157:H7 ATCC 43894, 72 h, read-out: GI
Escherichia coli [11] = assay: Antimicrobial activity against Escherichia coli O157:H7 ATCC 43894 assessed as growth inhibition rate at 6.8 mg/l after 72 hr by spectrophotometry; settings: O157:H7 ATCC 43894, 72 h, read-out: GI
Staphylococcus aureus [12] = assay: Antimicrobial activity against Staphylococcus aureus ATCC 25923 assessed as growth inhibition rate at 0.017 mg/l after 72 hr by spectrophotometry; settings: ATCC 25923, 72 h, read-out: GI
Listeria monocytogenes [13] = assay: Antimicrobial activity against Listeria monocytogenes ATCC 19111 assessed as growth inhibition rate at 0.68 mg/l after 72 hr by spectrophotometry; settings: ATCC 19111, 72 h, read-out: GI; how it was run: as §2
Bacillus cereus [14] = assay: Antimicrobial activity against Bacillus cereus ATCC 11778 assessed as growth inhibition rate at 0.34 mg/l after 72 hr by spectrophotometry; settings: ATCC 11778, 72 h, read-out: GI; how it was run: as §3
Escherichia coli [15] = assay: Antimicrobial activity against Escherichia coli O157:H7 ATCC 43894 assessed as growth inhibition rate at 0.68 mg/l after 72 hr by spectrophotometry; settings: O157:H7 ATCC 43894, 72 h, read-out: GI
Vibrio parahaemolyticus [16] = assay: Antimicrobial activity against Vibrio parahaemolyticus ATCC 33844 assessed as growth inhibition rate at 0.34 mg/l after 72 hr by spectrophotometry; settings: ATCC 33844, 72 h, read-out: GI
Bacillus cereus [17] = assay: Antimicrobial activity against Bacillus cereus ATCC 11778 assessed as growth inhibition rate at 0.68 mg/l after 72 hr by spectrophotometry; settings: ATCC 11778, 72 h, read-out: GI; how it was run: as §3
Bacillus cereus [18] = assay: Antimicrobial activity against Bacillus cereus ATCC 11778 assessed as growth inhibition rate at 3.4 mg/l after 72 hr by spectrophotometry; settings: ATCC 11778, 72 h, read-out: GI; how it was run: as §3
Listeria monocytogenes [19] = assay: Antimicrobial activity against Listeria monocytogenes ATCC 19111 assessed as growth inhibition rate at 0.017 mg/l after 72 hr by spectrophotometry; settings: ATCC 19111, 72 h, read-out: GI; how it was run: as §2
Salmonella typhimurium [20] = assay: Antimicrobial activity against Salmonella enterica subsp. enterica serovar Typhimurium ATCC 14028 assessed as growth inhibition rate at 0.068 mg/l after 72 hr by spectrophotometry; settings: ATCC 14028, 72 h, read-out: GI; how it was run: as §1
Vibrio parahaemolyticus [21] = assay: Antimicrobial activity against Vibrio parahaemolyticus ATCC 33844 assessed as growth inhibition rate at 3.4 mg/l after 72 hr by spectrophotometry; settings: ATCC 33844, 72 h, read-out: GI; how it was run: as §4
Staphylococcus aureus [22] = assay: Antimicrobial activity against Staphylococcus aureus ATCC 25923 assessed as growth inhibition rate at 3.4 mg/l after 72 hr by spectrophotometry; settings: ATCC 25923, 72 h, read-out: GI
How it was run: (§5)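 Staphylococcus aureus ATCC 25923 grown at 37 °C in tryptic soy broth, using an 18 h subculture of a 24 h culture. Individual leaf-volatile compounds (>95% purity) were tested. Bioscreen C optical density was recorded every 24 h for 72 h and compared with a 10% Tween 80 control.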

Listeria monocytogenes [23] = assay: Antimicrobial activity against Listeria monocytogenes ATCC 19111 assessed as growth inhibition rate at 0.068 mg/l after 72 hr by spectrophotometry; settings: ATCC 19111, 72 h, read-out: GI; how it was run: as §2
Bacillus cereus [24] = assay: Antimicrobial activity against Bacillus cereus ATCC 11778 assessed as growth inhibition rate at 0.068 mg/l after 72 hr by spectrophotometry; settings: ATCC 11778, 72 h, read-out: GI; how it was run: as §3
Escherichia coli [25] = assay: Antimicrobial activity against Escherichia coli O157:H7 ATCC 43894 assessed as growth inhibition rate at 0.34 mg/l after 72 hr by spectrophotometry; settings: O157:H7 ATCC 43894, 72 h, read-out: GI
Staphylococcus aureus [26] = assay: Antimicrobial activity against Staphylococcus aureus ATCC 25923 assessed as growth inhibition rate at 0.68 mg/l after 72 hr by spectrophotometry; settings: ATCC 25923, 72 h, read-out: GI; how it was run: as §5
Salmonella typhimurium [27] = assay: Antimicrobial activity against Salmonella enterica subsp. enterica serovar Typhimurium ATCC 14028 assessed as growth inhibition rate at 0.68 mg/l after 72 hr by spectrophotometry; settings: ATCC 14028, 72 h, read-out: GI; how it was run: as §1
Salmonella typhimurium [28] = assay: Antimicrobial activity against Salmonella enterica subsp. enterica serovar Typhimurium ATCC 14028 assessed as growth inhibition rate at 3.4 mg/l after 72 hr by spectrophotometry; settings: ATCC 14028, 72 h, read-out: GI; how it was run: as §1
Salmonella typhimurium [29] = assay: Antimicrobial activity against Salmonella enterica subsp. enterica serovar Typhimurium ATCC 14028 assessed as growth inhibition rate at 6.8 mg/l after 72 hr by spectrophotometry; settings: ATCC 14028, 72 h, read-out: GI; how it was run: as §1
Staphylococcus aureus [30] = assay: Antimicrobial activity against Staphylococcus aureus ATCC 25923 assessed as growth inhibition rate at 6.8 mg/l after 72 hr by spectrophotometry; settings: ATCC 25923, 72 h, read-out: GI; how it was run: as §5
Escherichia coli [31] = assay: Antimicrobial activity against Escherichia coli O157:H7 ATCC 43894 assessed as growth inhibition rate at 0.068 mg/l after 72 hr by spectrophotometry; settings: O157:H7 ATCC 43894, 72 h, read-out: GI
Escherichia coli [32] = assay: Antimicrobial activity against Escherichia coli O157:H7 ATCC 43894 assessed as growth inhibition rate at 3.4 mg/l after 72 hr by spectrophotometry; settings: O157:H7 ATCC 43894, 72 h, read-out: GI
Salmonella typhimurium [33] = assay: Antimicrobial activity against Salmonella enterica subsp. enterica serovar Typhimurium ATCC 14028 assessed as growth inhibition rate at 0.017 mg/l after 72 hr by spectrophotometry; settings: ATCC 14028, 72 h, read-out: GI; how it was run: as §1
Staphylococcus aureus [34] = assay: Antimicrobial activity against Staphylococcus aureus ATCC 25923 assessed as growth inhibition rate at 0.068 mg/l after 72 hr by spectrophotometry; settings: ATCC 25923, 72 h, read-out: GI
Listeria monocytogenes [35] = assay: Antimicrobial activity against Listeria monocytogenes ATCC 19111 assessed as growth inhibition rate at 3.4 mg/l after 72 hr by spectrophotometry; settings: ATCC 19111, 72 h, read-out: GI; how it was run: as §2
Bacillus cereus [36] = assay: Antimicrobial activity against Bacillus cereus ATCC 11778 assessed as growth inhibition rate at 6.8 mg/l after 72 hr by spectrophotometry; settings: ATCC 11778, 72 h, read-out: GI; how it was run: as §3

CC/C=C/C=C/C=O [2,4-HEPTADIENAL]
inhibition of growth at 0.017 µg/mL (Vibrio parahaemolyticus [1]): 5.6%
inhibition of growth at 0.34 µg/mL (Salmonella typhimurium [2]): 8.6%
inhibition of growth at 0.34 µg/mL (Listeria monocytogenes [3]): 1.6%
inhibition of growth at 0.017 µg/mL (Bacillus cereus [4]): 0%
inhibition of growth at 0.34 µg/mL (Staphylococcus aureus [5]): 2.8%
inhibition of growth at 0.068 µg/mL (Vibrio parahaemolyticus [6]): 5.8%
inhibition of growth at 0.68 µg/mL (Vibrio parahaemolyticus [7]): 11.4%
inhibition of growth at 6.8 µg/mL (Vibrio parahaemolyticus [8]): 99%
inhibition of growth at 6.8 µg/mL (Listeria monocytogenes [9]): 51.6%
inhibition of growth at 0.017 µg/mL (Escherichia coli [10]): 0.5%
inhibition of growth at 6.8 µg/mL (Escherichia coli [11]): 27.5%
inhibition of growth at 0.017 µg/mL (Staphylococcus aureus [12]): 0%
inhibition of growth at 0.68 µg/mL (Listeria monocytogenes [13]): 5.9%
inhibition of growth at 0.34 µg/mL (Bacillus cereus [14]): 1.8%
inhibition of growth at 0.68 µg/mL (Escherichia coli [15]): 4.4%
inhibition of growth at 0.34 µg/mL (Vibrio parahaemolyticus [16]): 6.1%
inhibition of growth at 0.68 µg/mL (Bacillus cereus [17]): 11%
inhibition of growth at 3.4 µg/mL (Bacillus cereus [18]): 92.9%
inhibition of growth at 0.017 µg/mL (Listeria monocytogenes [19]): 0.1%
inhibition of growth at 0.068 µg/mL (Salmonella typhimurium [20]): 8.8%
inhibition of growth at 3.4 µg/mL (Vibrio parahaemolyticus [21]): 82.4%
inhibition of growth at 3.4 µg/mL (Staphylococcus aureus [22]): 80.9%
inhibition of growth at 0.068 µg/mL (Listeria monocytogenes [23]): 0.8%
inhibition of growth at 0.068 µg/mL (Bacillus cereus [24]): 1.1%
inhibition of growth at 0.34 µg/mL (Escherichia coli [25]): 1.3%
inhibition of growth at 0.68 µg/mL (Staphylococcus aureus [26]): 4.9%
inhibition of growth at 0.68 µg/mL (Salmonella typhimurium [27]): 18.2%
inhibition of growth at 3.4 µg/mL (Salmonella typhimurium [28]): 57.8%
inhibition of growth at 6.8 µg/mL (Salmonella typhimurium [29]): 88.6%
inhibition of growth at 6.8 µg/mL (Staphylococcus aureus [30]): 95.5%
inhibition of growth at 0.068 µg/mL (Escherichia coli [31]): 0.5%
inhibition of growth at 3.4 µg/mL (Escherichia coli [32]): 16.6%
inhibition of growth at 0.017 µg/mL (Salmonella typhimurium [33]): 5.8%
inhibition of growth at 0.068 µg/mL (Staphylococcus aureus [34]): 0%
inhibition of growth at 3.4 µg/mL (Listeria monocytogenes [35]): 34.5%
inhibition of growth at 6.8 µg/mL (Bacillus cereus [36]): 100%
